Sampled rows, rich in hits. Any-hit rate of the full collection: about 4.3%.
m5-HT2A agonist = agonists of mouse serotonin 5-HT2A receptor (HTR2A). CHO-K1 mHTR2A beta-arrestin complementation, luminescence; percent of 30 µM serotonin response. P35363. activation, % at 7.6 µM. 0.66% of 360,000 active. AID 624169;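 active means activation above a run cutoff, the mean activation of all tested compounds plus 3 SD, cut at about 14% in these data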;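 further: 0% = plate median of compound wells and 100% = 30 µM serotonin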
Target sequence (P35363 whole entry, looked up): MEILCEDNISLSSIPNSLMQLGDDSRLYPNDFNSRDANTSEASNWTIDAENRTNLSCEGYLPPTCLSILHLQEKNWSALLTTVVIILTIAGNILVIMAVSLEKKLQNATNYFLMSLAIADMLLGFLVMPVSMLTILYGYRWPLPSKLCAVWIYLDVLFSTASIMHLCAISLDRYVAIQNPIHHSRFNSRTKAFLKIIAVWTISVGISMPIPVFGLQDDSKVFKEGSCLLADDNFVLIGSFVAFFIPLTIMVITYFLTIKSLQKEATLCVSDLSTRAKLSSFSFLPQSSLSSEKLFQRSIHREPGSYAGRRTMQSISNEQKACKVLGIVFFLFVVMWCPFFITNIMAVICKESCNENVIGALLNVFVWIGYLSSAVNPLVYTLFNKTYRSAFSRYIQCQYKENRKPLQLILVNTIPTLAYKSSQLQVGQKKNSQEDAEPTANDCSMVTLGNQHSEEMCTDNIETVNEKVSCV
TAAR1 agonist = agonists of human TAAR1; activation, % at 3 µM; Q96RJ0; CHO RD-HGA16 TAAR1, Fluo-8 calcium fluorescence; vehicle wells 0%, saturating PEA agonist 100%; 0.99% of 360,000 active; AID 624467;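 active means activation above the mean activation of all test compounds in the run plus 3 SD, cut at about 38% in these data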
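System: CHO RD-HGA16 cells carrying human TAAR1 plus Gα16; Incubation: 17-24 h seeding, 75 min 37 °C dye, 30 min RT; Measured by: Fluo-8 fluorescence, 5 s baseline then 140 s kinetic read; Control set: DMSO and PEA EC100; Replication: single well for each compound.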
B2AR ag = human beta-2 adrenergic receptor agonism by FAP. P07550. Am2.2-beta2AR cells, FAP receptor internalization, flow cytometry. response, % (no concentration beside the values). 0.43% of 340,000 active;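 active means response above a set limit, near 3 SD of response in nonfluorescent compounds, cut at about 42% in these data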
TAAR1 antag = human TAAR1 antagonism; Q96RJ0; CHO RD-HGA16 TAAR1, Fluo-8 calcium fluorescence, antagonist; inhibition, % at 3 µM; 1.5% of 360,000 active; AID 624466;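 active means inhibition above a per-plate cutoff, the mean inhibition of test compounds on that plate plus 3 SD, cut at about 49% in these data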;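 further: 0% = DMSO plus EC80 beta-PEA response and 100% = DMSO alone without agonist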
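Test system: RD-HGA16 CHO cells with stable hTAAR1 and Gα16 / Probe or stimulus: EC80 β-phenethylamine stimulus / Times: seeding 17-24 h prior, 75-min 37 °C, 30-min RT dye loading / Detection: Fluo-8 calcium-sensitive fluorescence / Read-out basis: % inhibition scaled between DMSO and EC80 PEA controls / Repeats: singlicate, one well per test compound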
MC4R antag cAMP = antagonists of human melanocortin 4 receptor (MC4R); P32245; MC4R-expressing cells, MTII-stimulated cAMP, LANCE TR-FRET; inhibition, % at 6.5 µM; 0.48% of 360,000 active;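 active means inhibition above its plate's cutoff, the mean of tested wells on that plate plus 3 SD, cut at about 29% in these data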;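 further: 0% = Melanotan II alone and 100% = Melanotan II plus saturating MCL0020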
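system = U2OS cells with stable human MC4R expression | also added = Melanotan II challenge after compound preincubation | dosing = one concentration, 6.5 µM nominal | incubation = compound 30 min, challenge 1 h, detection 1 h | measured by = TR-FRET with Eu-cAMP and labeled anti-cAMP, 671 nm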
MC4R ag barr = activates human MC4R beta-arrestin recruitment; U2OS MC4R beta-arrestin complementation, luminescence; percent of melanotan II response, DMSO zero; activation, % at 8.9 µM; 0.98% of 360,000 active;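 active means activation above a per-plate cutoff, the mean activation of sample wells on that plate plus 3 SD, cut at about 8% in these data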
U2OS cAMP counter = nonselective cAMP signaling inhibitor, MC4R antagonist counter-screen; shares compounds with MC4R antag cAMP; parental U2OS, forskolin cAMP, LANCE TR-FRET; inhibition, % at 6.5 µM; 26% of 1,600 active; AID 602193;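 active means mean inhibition over triplicates above the low-control well mean plus 3 SD, set per campaign, cut at about 13% in these data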;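 further: signal is single emission at 671 nm which falls as cellular cAMP rises; 0% = forskolin-stimulated wells and 100% = buffer without forskolin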
MC4R antag conf = human MC4R cAMP antagonism confirmation; shares compounds with MC4R antag cAMP; MC4R-expressing cells, MTII-stimulated cAMP, TR-FRET; inhibition, % at 6.5 µM; 27% of 1,600 active; AID 602195; in the data active means inhibition above about 29%;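 further: 0% = agonist stimulated wells alone and 100% = agonist stimulated wells plus saturating reference antagonist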
* hit, by the source's call.

What do the screens show for `C(=C\c1ccccc1)/C=N/N1CCN(Cc2ccccc2)CC1`?
m5-HT2A agonist: -2.9; TAAR1 agonist: 9.3; B2AR ag: 5.7; TAAR1 antag: 1.2; MC4R antag cAMP: 29.9*; MC4R ag barr: 6.7; U2OS cAMP counter: -2.8; MC4R antag conf: -3.7

How did COc1ccc(NC(=O)CN(C)C(=O)CCc2ccccc2)cc1 do in these assays?
m5-HT2A agonist: 5.9; TAAR1 agonist: 2.1; B2AR ag: 1.8; TAAR1 antag: -11.4; MC4R antag cAMP: -1.0; MC4R ag barr: -0.8

Results for Cc1cc(NC(=O)c2cccc(S(=O)(=O)N3CCOCC3)c2)no1 ?
m5-HT2A agonist: -3.1; TAAR1 agonist: 6.9; B2AR ag: 0.7; TAAR1 antag: -11.6; MC4R antag cAMP: 15.3; MC4R ag barr: -1.7

What do the screens show for `NC(=O)C1CCN(C(=O)c2cc(-c3ccccc3Cl)nc3ccccc23)CC1`?
m5-HT2A agonist: 0.5; TAAR1 agonist: 3.9; B2AR ag: -5.9; TAAR1 antag: 13.1; MC4R antag cAMP: -1.9; MC4R ag barr: -1.5

How did CCOC(=O)C1=C(C)N=c2s/c(=C/c3ccc(OCC(=O)O)cc3)c(=O)n2C1c1ccc(F)cc1 (centres undefined) do in these assays?
m5-HT2A agonist: 4.1; TAAR1 agonist: 11.9; B2AR ag: 13.9; TAAR1 antag: 9.0; MC4R antag cAMP: 29.6*; MC4R ag barr: -0.1; U2OS cAMP counter: 1.7; MC4R antag conf: -5.2

How did CSCCC(C(=O)NCc1ccccc1)n1c(C2CCN(C(C)=O)CC2)nc2ccccc21 (centres undefined) do in these assays?
m5-HT2A agonist: 0.3; TAAR1 agonist: 1.7; TAAR1 antag: -14.6

Results for Cc1ccc([C@H]2C(C#N)=C(N)Oc3cc(C)oc(=O)c32)o1 ?
m5-HT2A agonist: 1.6; TAAR1 agonist: 7.4; B2AR ag: 1.4; TAAR1 antag: -3.8; MC4R antag cAMP: 30.4*; MC4R ag barr: 0.2; U2OS cAMP counter: -1.8; MC4R antag conf: -8.0

What do the screens show for `COC(=O)[C@@]1(Cc2ccc(F)cc2)[C@H]2c3cc(C(=O)N(C)C)n(CC4CC4)c3C[C@H]2CN1C(=O)c1ccccc1`?
m5-HT2A agonist: -2.0; TAAR1 agonist: 25.6; TAAR1 antag: -16.9

What do the screens show for `Cc1ccc2[nH]c(=O)c(C(c3nnnn3CC3CCCO3)N3CCc4ccccc4C3)cc2c1` (centres undefined)?
m5-HT2A agonist: 0.8; TAAR1 agonist: 26.6; B2AR ag: -4.2; TAAR1 antag: 0.2; MC4R antag cAMP: 0.8; MC4R ag barr: -2.3

Results for S=c1nc(Cc2ccccc2)[nH]c2ccccc12 ?
m5-HT2A agonist: 0.0; TAAR1 agonist: 2.5; B2AR ag: -38.3; TAAR1 antag: -7.1; MC4R antag cAMP: 9.0; MC4R ag barr: 0.8

Results for CC(=O)c1c(C)[nH]c(C(=O)COc2ccc3ccc(=O)oc3c2)c1C ?
m5-HT2A agonist: 2.3; TAAR1 agonist: 14.5; B2AR ag: 18.6; TAAR1 antag: 46.1; MC4R antag cAMP: 6.2; MC4R ag barr: 2.2

How did COc1ccc(NC(=O)c2cc(-c3cccs3)on2)cc1 do in these assays?
m5-HT2A agonist: -1.4; TAAR1 agonist: 2.4; B2AR ag: 1.2; TAAR1 antag: -15.0; MC4R antag cAMP: -10.3; MC4R ag barr: -0.3

Results for Cc1ccc(C(=O)N2O[C@]34C=C[C@]25C[C@@H](O)CC[C@]5(C)C3CC[C@]2(C)[C@@H]([C@H](C)/C=C/[C@H](C)C(C)C)CC[C@H]24)cc1 (some centres undefined) ?
TAAR1 agonist: 2.9; TAAR1 antag: -26.1

How did COc1ccccc1C1(CCNC(C)c2cccs2)CCOC(C(C)C)C1 (centres undefined) do in these assays?
m5-HT2A agonist: 0.3; TAAR1 agonist: 2.5; B2AR ag: -2.8; TAAR1 antag: -14.1; MC4R antag cAMP: 47.0*; MC4R ag barr: 1.1; U2OS cAMP counter: -3.7; MC4R antag conf: 37.3*

What do the screens show for `Cc1cc(=O)[nH]c(N/N=C/c2c(F)c(F)c(F)c(F)c2F)n1`?
m5-HT2A agonist: -2.2; TAAR1 agonist: 3.5; B2AR ag: 17.8; TAAR1 antag: 2.0; MC4R antag cAMP: 28.9*; MC4R ag barr: -0.4; U2OS cAMP counter: 13.5*; MC4R antag conf: 20.2

Results for Cc1coc2cc3oc(=O)c(CC(=O)N(C)CC(=O)O)c(C)c3cc12 ?
m5-HT2A agonist: -3.7; TAAR1 agonist: 5.9; B2AR ag: 1.8; TAAR1 antag: -15.6; MC4R antag cAMP: 29.3*; MC4R ag barr: 0.8; U2OS cAMP counter: 18.5*; MC4R antag conf: 0.5

How did Cc1ccccc1OCC(O)CN1CCN(C)CC1 (centres undefined) do in these assays?
m5-HT2A agonist: -1.4; TAAR1 agonist: 0.6; B2AR ag: 3.1; TAAR1 antag: 18.8; MC4R antag cAMP: 1.5; MC4R ag barr: -1.5

How did Cc1onc(-c2c(F)cccc2Cl)c1C(=O)Nc1nnc(C(F)(F)F)s1 do in these assays?
m5-HT2A agonist: 7.4; TAAR1 agonist: 2.5; B2AR ag: 9.8; TAAR1 antag: 23.4; MC4R antag cAMP: 47.5*; MC4R ag barr: -4.0; U2OS cAMP counter: 36.4*; MC4R antag conf: 74.0*

What do the screens show for `CC(C)(C)CC(C)(C)c1ccc(O)c(Cc2ccc(Cl)cc2Cl)c1`?
m5-HT2A agonist: 2.7; TAAR1 agonist: 0.7; B2AR ag: 1.2; TAAR1 antag: -22.2; MC4R antag cAMP: 43.9*; MC4R ag barr: 2.1; U2OS cAMP counter: 0.2; MC4R antag conf: 16.1

What do the screens show for `CCOc1ccccc1OCC(=O)Oc1ccc(C)c(C)c1`?
m5-HT2A agonist: 4.3; TAAR1 agonist: 1.6; B2AR ag: 4.9; TAAR1 antag: -22.3; MC4R antag cAMP: 28.6*; MC4R ag barr: 2.6; U2OS cAMP counter: 3.5; MC4R antag conf: 3.5

Results for CCOC(=O)C1CCCN(S(=O)(=O)c2cnc(Cl)c(Br)c2)C1 (centres undefined) ?
m5-HT2A agonist: 2.0; TAAR1 agonist: 2.1; B2AR ag: 9.3; TAAR1 antag: -10.1; MC4R antag cAMP: 52.4*; MC4R ag barr: -1.7; U2OS cAMP counter: 14.8*; MC4R antag conf: 37.6*

How did Cc1ccc(NC(=O)CN2C(=O)NC(C)(c3ccc4c(c3)OCO4)C2=O)cc1 (centres undefined) do in these assays?
m5-HT2A agonist: 0.4; TAAR1 agonist: 12.0; B2AR ag: -3.8; TAAR1 antag: -13.3; MC4R antag cAMP: 4.4; MC4R ag barr: -0.6

Source: PubChem (several laboratories)
